This is an account of results in ChEMBL document CHEMBL4368909, “Identification of Dihydrofuro[3,4- d]pyrimidine Derivatives as Novel HIV-1 Non-Nucleoside Reverse Transcriptase Inhibitors with Promising Antiviral Activities and Desirable Physicochemical Properties” (J Med Chem, 2019).

In series [1] the test system is Human immunodeficiency virus 1. As to the kind of experiment: Antiviral activity against HIV1 NL4-3 infected in human TZM-bl cells after 2 days by luciferase-bright glo assay. The class given is functional, organism-based. Particulars: Human immunodeficiency virus 1, NL4-3, TZM-bl, 48 h.
The subject of series [2] is TZM. Description: Cytotoxicity against human TZM-bl cells after 4 days by XTT assay. It is filed as cell-based. Particulars: 96 h.
The nature of series [3]: Selectivity ratio of CC50 for human TZM-bl cells to EC50 for HIV1 NL4-3 infected in human TZM-bl cells. The class given is toxicity, cell-based. Particulars: read-out: Ratio CC50/EC50. The method in brief:
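The selectivity index is CC50/EC50 in TZM-bl cells against NL4-3. […] The highest concentration tested was 125 ng/mL.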

Series [4] has as its system Human immunodeficiency virus 1. As to the kind of experiment: Antiviral activity against wild type HIV1 3B infected in human MT4 cells assessed as reduction in virus-induced cytopathic effect after 5 days by MTT assay. Particulars: Human immunodeficiency virus 1, 3B, MT4, 120 h. It is filed as functional, organism-based. (In general: Protection from cytopathic effect is a common read-out in antiviral testing.)

Series [5] has as its system Human immunodeficiency virus 1. Description: Antiviral activity against HIV1 RES056 infected in human MT4 cells assessed as reduction in virus-induced cytopathic effect after 5 days by MTT assay. It is filed as functional, organism-based. Particulars: Human immunodeficiency virus 1, RES056, MT4, 120 h.
Series [6] deals with Human immunodeficiency virus type 1 reverse transcriptase (Human immunodeficiency virus 1, UniProt Q72547). Description: Inhibition of recombinant HIV1 reverse transcriptase using (DIG)-dUTP and biotin-labeled dNTPs as substrate after 1 hr by ELISA. (In general: ELISA stands for enzyme-linked immunosorbent assay.)
The subject of series [7] is Human immunodeficiency virus 2. As to the kind of experiment: Antiviral activity against HIV2 ROD infected in human MT4 cells assessed as reduction in virus-induced cytopathic effect after 5 days by MTT assay. Particulars: Human immunodeficiency virus 2, ISOLATE ROD, MT4, 120 h.
For series [8], the system named is MT4. Description: Cytotoxicity against human MT4 cells after 5 days by MTT assay. Particulars: mt4, 120 h. It is filed as cell-based. In general terms: Tetrazolium assays rely on reduction of a dye to a coloured formazan, in cell work by metabolically active cells.

In general, EC50 refers to the concentration at which the effect is half-maximal. In general, CC50 refers to the concentration at which the toxic effect on the cells reaches its halfway point. A lower CC50 goes with greater toxicity to the cells. `Cc1cc(C#N)cc(C)c1Oc1nc(N[C@H]2CCN(Cc3ccc(C(N)=O)cc3)C2)nc2ccsc12`: the EC50 in series [1] worked out at 55.7 nM. For the same molecule, the CC50 in series [2] is above 250 nM. Besides, the selectivity ratio in series [3] came out at 4.5.
What is called IC50 is the concentration that inhibits the measured activity by half. Consider `Cc1cc(C#N)cc(C)c1Oc1nc(NC2CCN(Cc3cccc(C(N)=O)c3)CC2)nc2c1SCC2`, for which the concentration giving a half-maximal response (EC50) in series [4] is 27.7 nM; in series [5], 629 nM; in series [7], above 223000 nM. The IC50 in series [6] worked out at 94 nM.
The molecule `Cc1cc(C#N)cc(C)c1Oc1nc(N[C@H]2CCN(Cc3ccc(S(N)(=O)=O)cc3)C2)nc2ccsc12` returned an EC50 in series [1] of 104 nM. Also, the selectivity ratio in series [3] was 2.2.
`Cc1cc(C#N)cc(C)c1Oc1nc(NC2CCN(Cc3ccc(S(N)(=O)=O)cc3)CC2)nc2c1CCCC2`: the results for the EC50 in series [4], in series [5] and in series [7] were 6 nM, 667 nM and above 228000 nM, respectively. Besides, the CC50 in series [8] is above 228000 nM. For the same molecule, the IC50 in series [6] is 84 nM.
For the molecule `Cc1cc(C#N)cc(C)c1Oc1nc(NC2CCCN(Cc3ccc(S(C)(=O)=O)cc3)CC2)nc2ccsc12` (centres undefined), the EC50 in series [1] was determined as 9.98 nM. For the same molecule, the CC50 in series [2] is above 222 nM. Also, the selectivity ratio in series [3] came to 22.
Regarding `Cc1cc(C#N)cc(C)c1Oc1nc(NC2CCN(Cc3ccncc3)CC2)nc2c1SCC2`, the values for the EC50 in series [4], in series [5] and in series [7] were 2.6 nM, 46 nM and 15700 nM, respectively. Further, the IC50 in series [6] is 112 nM.
Consider `Cc1cc(C#N)cc(C)c1Oc1nc(NC2CCN(Cc3ccc(C(N)=O)cc3)CC2)nc2c1CCCC2`, for which the values for the EC50 in series [4], in series [5] and in series [7] were 6 nM, 291 nM and above 233000 nM, respectively. In series [8], this molecule yielded a CC50 above 233000 nM. Further, the IC50 in series [6] was found to be 51 nM.
As to `Cc1cc(C#N)cc(C)c1Oc1nc(NC2CCN(Cc3ccncc3)CC2)nc2c1CCC2`, the EC50 in series [4] is 1.8 nM; in series [5], 54.7 nM; in series [7], 138000 nM. Besides, in series [8], the CC50 is above 274000 nM. The IC50 in series [6] worked out at 73 nM.
On to `Cc1cc(C#N)cc(C)c1Oc1nc(NC2CCN(Cc3ccc(N)cc3)CC2)nc2c1CSC2`, for which the EC50 was 8.4 nM in series [4], 704 nM in series [5] and 108000 nM in series [7]. In series [8], the CC50 was above 257000 nM. For the same molecule, the IC50 in series [6] came to 115 nM.
In the case of `Cc1cc(C#N)cc(C)c1Oc1nc(NC2CCN(Cc3cccc(C(N)=O)c3)CC2)nc2c1COC2`, the results for the EC50 in series [4], in series [5] and in series [7] were 7.8 nM, 1030 nM and 209000 nM, respectively. Further, in series [6], the 50% inhibitory concentration (IC50) was 91 nM.
For the molecule `Cc1cc(C#N)cc(C)c1Oc1nc(N[C@@H]2CCN(Cc3ccc(S(N)(=O)=O)cc3)C2)nc2ccsc12`, the EC50 in series [1] is 8.69 nM. The CC50 in series [2] is above 233 nM. For the same molecule, in series [3], the selectivity ratio worked out at 26.
Regarding `Cc1cc(C#N)cc(C)c1Oc1nc(NC2CCN(Cc3ccc(S(C)(=O)=O)cc3)CC2)nc2c1CCCC2`, the results for the EC50 in series [4], in series [5] and in series [7] were 8 nM, 66.1 nM and at least 163000 nM, respectively. In addition, the CC50 in series [8] was above 266000 nM. Moreover, the IC50 in series [6] came out at 89 nM.
On to `Cc1cc(C#N)cc(C)c1Oc1nc(N[C@@H]2CCN(Cc3ccc(C(N)=O)cc3)C2)nc2ccsc12`, for which, in series [1], the EC50 was 10.4 nM. For the same molecule, the selectivity ratio in series [3] turned out to be 24.
On to `Cc1cc(C#N)cc(C)c1Oc1nc(NC2CCCN(Cc3ccc(S(N)(=O)=O)cc3)CC2)nc2ccsc12` (centres undefined), for which a half-maximal effect in series [1] (EC50) was put at 2.2 nM. This molecule registered a CC50 in series [2] above 222 nM.
For `Cc1cc(C#N)cc(C)c1Oc1nc(NC2CCN(Cc3ccc([N+](=O)[O-])cc3)CC2)nc2c1COC2`, the EC50 in series [4] is 7.4 nM; in series [5], 511 nM; in series [7] it was above 11100 nM. For the same molecule, in series [6], the IC50 came to 92 nM.
`Cc1cc(C#N)cc(C)c1Oc1nc(NC2CC3CCC(C2)N3Cc2cccc(C(N)=O)c2)nc2ccsc12` (centres undefined) came in with an EC50 in series [1] above 232 nM. The CC50 in series [2] is above 232 nM. For the same molecule, in series [3], the selectivity ratio was found to be 1.
Regarding `Cc1cc(C#N)cc(C)c1Oc1nc(N[C@H]2CCN(Cc3ccc(S(C)(=O)=O)cc3)C2)nc2ccsc12`, the EC50 in series [1] amounted to 50.7 nM. The molecule further registered a CC50 in series [2] above 234 nM. In addition, in series [3], the selectivity ratio came out at 4.6.
As to `Cc1cc(C#N)cc(C)c1Oc1nc(NC2CCN(Cc3ccc(NS(C)(=O)=O)cc3)CC2)nc2c1CSC2`, the results for the 50% effective concentration (EC50) in series [4], in series [5] and in series [7] were 11.2 nM, 5240 nM and above 257000 nM, respectively. In addition, the CC50 in series [8] was above 257000 nM. Besides, the IC50 in series [6] turned out to be 140 nM.
For `Cc1cc(C#N)cc(C)c1Oc1nc(NC2CCN(Cc3ccc(C(N)=O)cc3)CC2)nc2c1SCCC2`, the 50% effective concentration (EC50) was 3 nM in series [4], 93 nM in series [5] and above 44300 nM in series [7]. The molecule also came in with a CC50 in series [8] of at least 44300 nM.
`Cc1cc(C#N)cc(C)c1Oc1nc(NC2CC3CCC(C2)N3Cc2ccc(S(N)(=O)=O)cc2)nc2ccsc12` (centres undefined) gave an EC50 in series [1] above 217 nM. Moreover, the CC50 in series [2] is above 217 nM. Also, the selectivity ratio in series [3] was found to be 1.
As for `Cc1cc(C#N)cc(C)c1Oc1nc(NC2CCN(Cc3ccc(S(C)(=O)=O)cc3)CC2)nc2c1SCCC2`, the EC50 was 3.9 nM in series [4], 98.3 nM in series [5] and above 3400 nM in series [7]. The CC50 in series [8] was at least 3400 nM.
For `Cc1cc(C#N)cc(C)c1Oc1nc(NC2CN(Cc3ccc(S(C)(=O)=O)cc3)C2)nc2ccsc12`, the EC50 in series [1] came to 207 nM. In addition, in series [2], the CC50 was above 240 nM. For the same molecule, the selectivity ratio in series [3] is 1.1.
The like results for `Cc1cc(C#N)cc(C)c1Oc1nc(NC2CC3CCC(C2)N3Cc2ccc(S(C)(=O)=O)cc2)nc2ccsc12` (centres undefined) were, in that order, above 217 nM, above 217 nM and 1.
Take `Cc1cc(C#N)cc(C)c1Oc1nc(N[C@@H]2CCN(Cc3ccc(S(C)(=O)=O)cc3)C2)nc2ccsc12`: the EC50 in series [1] worked out at 13.9 nM. Also, the selectivity ratio in series [3] was 16.
In series [1], `Cc1cc(C#N)cc(C)c1Oc1nc(NC2CN(Cc3ccc(S(N)(=O)=O)cc3)C2)nc2ccsc12` returned an EC50 of 4.53 nM. This molecule also had a CC50 in series [2] above 240 nM. Besides, in series [3], the selectivity ratio is 53.
For `Cc1cc(C#N)cc(C)c1Oc1nc(N[C@@H]2CCN(Cc3ccncc3)C2)nc2ccsc12` the same measures were 16 nM, above 273 nM and 17.
The molecule `Cc1cc(C#N)cc(C)c1Oc1nc(NC2CCCN(Cc3ccc(C(N)=O)cc3)CC2)nc2ccsc12` (centres undefined) gave an EC50 in series [1] above 237 nM. For the same molecule, in series [2], the CC50 was above 237 nM. Further, the selectivity ratio in series [3] worked out at 1.
In the case of `Cc1cc(C#N)cc(C)c1Oc1nc(N[C@@H]2CCN(Cc3cccc(C(N)=O)c3)C2)nc2ccsc12`, the response in series [1] was half-maximal at 41.3 nM (EC50). For the same molecule, the selectivity ratio in series [3] is 6.
As for `Cc1cc(C#N)cc(C)c1Oc1nc(NC2CN(Cc3ccncc3)C2)nc2ccsc12`, the midpoint of the response in series [1], the EC50, lay at 2.21 nM. This molecule also had a CC50 in series [2] above 282 nM. For the same molecule, in series [3], the selectivity ratio turned out to be 128.
For `Cc1cc(C#N)cc(C)c1Oc1nc(NC2CN(Cc3ccc(C(N)=O)cc3)C2)nc2ccsc12` the same measures were 4.76 nM, above 257 nM and 54.
As for `Cc1cc(C#N)cc(C)c1Oc1nc(NC2CCN(Cc3ccc(C(N)=O)cc3)CC2)nc2c1CCC2`, the EC50 in series [4] worked out at 6.1 nM; in series [5], 173 nM; in series [7], 139000 nM. Also, the IC50 in series [6] worked out at 73 nM.
`Cc1cc(C#N)cc(C)c1Oc1nc(N[C@H]2CCN(Cc3ccncc3)C2)nc2ccsc12` displayed an EC50 in series [1] of 16.7 nM. Besides, the selectivity ratio in series [3] amounted to 16.
